Data as given in ChEMBL document CHEMBL1145019, “The power of visual imagery in drug design. Isopavines as a new class of morphinomimetics and their human opioid receptor binding activity” (J Med Chem, 2003).
Calls of active or inactive are those of the source. No cut-off for these calls is given here.

Tests used:
[1] = molecular target: Kappa-type opioid receptor (Homo sapiens, UniProt P41145); assay: biochemical; type: cell-based, HEK293
Mu-type opioid receptor [2] = molecular target: T1, Mu-type opioid receptor (Homo sapiens, UniProt P35372); assay: biochemical; type: cell-based, HEK293
T1 sequence (P35372 whole entry): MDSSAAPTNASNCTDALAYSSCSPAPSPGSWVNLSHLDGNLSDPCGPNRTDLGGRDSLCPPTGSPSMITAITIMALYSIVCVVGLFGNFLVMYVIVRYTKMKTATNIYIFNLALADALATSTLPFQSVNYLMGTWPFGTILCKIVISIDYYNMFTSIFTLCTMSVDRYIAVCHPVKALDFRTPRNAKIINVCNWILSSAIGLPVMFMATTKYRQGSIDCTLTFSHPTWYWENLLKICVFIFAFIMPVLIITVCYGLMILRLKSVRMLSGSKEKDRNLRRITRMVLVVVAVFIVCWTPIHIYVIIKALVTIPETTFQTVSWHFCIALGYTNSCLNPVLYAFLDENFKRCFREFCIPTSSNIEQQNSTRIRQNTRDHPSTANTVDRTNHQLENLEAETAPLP

[3] = molecular target: Delta-type opioid receptor (Homo sapiens, UniProt P41143); assay: In vitro binding affinity against cloned human Opioid receptor delta 1 expressed in HEK 293S cells; type: cell-based, HEK293
Chain of Delta-type opioid receptor (P41143 whole entry): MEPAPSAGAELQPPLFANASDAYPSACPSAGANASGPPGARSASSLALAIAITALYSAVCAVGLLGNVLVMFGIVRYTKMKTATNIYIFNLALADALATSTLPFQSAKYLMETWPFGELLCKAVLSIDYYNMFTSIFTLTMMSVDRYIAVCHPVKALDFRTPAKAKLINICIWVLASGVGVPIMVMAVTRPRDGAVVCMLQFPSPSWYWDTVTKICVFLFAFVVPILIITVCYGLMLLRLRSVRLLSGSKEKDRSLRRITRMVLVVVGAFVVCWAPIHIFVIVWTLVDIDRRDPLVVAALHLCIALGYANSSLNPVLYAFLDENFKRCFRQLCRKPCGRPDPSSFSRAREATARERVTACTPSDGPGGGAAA
Outline: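 Compounds tested at 5 or 10 concentrations in duplicate, in 50 mM Tris, 3 mM MgCl2, 1 mg/mL BSA, pH 7.4. Bound radioactivity measured at equilibrium by filtration. Nonspecific binding defined with 10 µM naloxone. IC50 from a two-parameter logistic fit.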

Mu-type opioid receptor [4] = molecular target: T1, Mu-type opioid receptor; assay: Tested for effective concentration against cloned human Opioid receptor mu 1
Outline: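 GTP[γ]35S binding using HEK-293S membranes expressing hμ (0.2 pmol/mg protein). Filtration after 1 h. Stimulated binding defined with 30 µM DAMGO. EC50 from a three-parameter logistic fit.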

[5] = Selectivity of mu IC50 to that of delta IC50 was calculated; NA means Insufficient binding potency
Outline: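 Ratio = delta IC50 / mu IC50, from radioligand displacement on HEK-293S P2 membranes expressing human receptors. […] Tris 50 mM, MgCl2 3 mM, BSA 1 mg/mL, pH 7.4. Filtration at equilibrium; 10 µM naloxone defined nonspecific binding. IC50 from logistic fits.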

Chain of Kappa-type opioid receptor (P41145 whole entry): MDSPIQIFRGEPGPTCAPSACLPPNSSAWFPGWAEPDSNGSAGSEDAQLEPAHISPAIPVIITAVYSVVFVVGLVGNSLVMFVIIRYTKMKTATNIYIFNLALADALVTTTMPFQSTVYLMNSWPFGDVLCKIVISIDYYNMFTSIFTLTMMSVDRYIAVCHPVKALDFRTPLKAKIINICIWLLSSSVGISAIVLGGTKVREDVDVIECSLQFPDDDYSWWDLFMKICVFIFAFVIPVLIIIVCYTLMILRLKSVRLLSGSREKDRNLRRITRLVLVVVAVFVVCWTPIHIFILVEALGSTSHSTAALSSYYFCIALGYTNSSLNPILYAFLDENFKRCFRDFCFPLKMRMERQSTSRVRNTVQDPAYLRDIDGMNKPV

| SMILES | IC50 [1] | IC50 (Mu-type opioid receptor [2]) | IC50 [3] | EC50 (Mu-type opioid receptor [4]) | NA [5] |
| --- | --- | --- | --- | --- | --- |
| Brc1ccc2c(c1)[C@H]1c3cc(Br)ccc3[C@H](C2)N2CCC[C@@H]12 | 7400 nM | 500 nM | 5020 nM |  |  |
| C[C@@H]1[C@H]2c3cc(Br)ccc3C[C@@H](c3ccc(Br)cc32)N1C | 6920 nM | 360 nM | 8840 nM |  |  |
| C[C@@H]1[C@H]2c3cc(N4CCOCC4)ccc3C[C@@H](c3ccc(N4CCOCC4)cc32)N1C | > 10000 nM | 690 nM | 7500 nM |  |  |
| CN1[C@@H]2Cc3ccccc3[C@@H](c3ccccc32)[C@@H]1Cc1ccccc1 | 1710 nM | 1050 nM | 3440 nM |  |  |
| C[C@@H]1[C@H]2c3cc(N4CCN(C)CC4)ccc3C[C@@H](c3ccc(N4CCN(C)CC4)cc32)N1C | 3200 nM | 53 nM | 2500 nM |  |  |
| C[C@@H]1[C@H]2c3ccccc3C[C@@H](c3ccccc32)N1Cc1ccccc1 | > 5800 nM | > 10000 nM | > 8800 nM |  |  |
| C[C@@H]1[C@H]2c3cc(O)ccc3C[C@@H](c3ccc(O)cc32)N1CC1CC1 | 204 nM | 6.4 nM | 460 nM |  |  |
| C[C@@H]1[C@H]2c3cc(Br)ccc3C[C@@H](c3ccc(Br)cc32)N1CC1CC1 | > 4900 nM | 2050 nM | > 10000 nM |  |  |
| COc1ccc2c(c1)[C@H]1c3cc(OC)ccc3[C@H](C2)N(CC2CC2)[C@@H]1C | 5330 nM | 1030 nM | 6630 nM |  |  |
| C[C@@H]1[C@H]2c3cc(N4CCN(C)CC4)ccc3C[C@@H](c3ccc(N4CCN(C)CC4)cc32)N1CC1CC1 | 1600 nM | 690 nM | 2040 nM |  |  |
| C[C@@H]1[C@H]2c3cc(NCc4ccccc4)ccc3C[C@@H](c3ccc(NCc4ccccc4)cc32)N1C | 640 nM | 8 nM | 120 nM | 4300 nM |  |
| COc1ccc2c(c1)[C@H]1c3cc(OC)ccc3[C@H](C2)N(C)[C@@H]1C | > 10000 nM | 420 nM | > 10000 nM |  | inactive |
| CC(=O)Oc1ccc2c(c1)[C@H]1c3cc(OC(C)=O)ccc3[C@H](C2)N2CCC[C@@H]12 | > 6000 nM | 220 nM | 2900 nM |  |  |
| C[C@@H]1[C@H]2c3ccccc3C[C@@H](c3ccccc32)N1C | > 75000 nM | 230 nM | > 10000 nM |  |  |
| COc1cc2c(cc1OC)[C@@H]1c3cc(OC)c(OC)cc3[C@@H](C2)N(C)[C@H]1C | > 10000 nM |  | > 5700 nM |  | inactive |
| C[C@H]1N[C@@H]2Cc3ccccc3[C@H]1c1ccccc12 | > 10000 nM | 650 nM | > 10000 nM |  |  |
| Oc1ccc2c(c1)[C@H]1c3cc(O)ccc3[C@H](C2)N2CCC[C@@H]12 | 7200 nM | 130 nM | 3800 nM |  |  |
| C[C@H]1[C@H]2c3ccccc3C[C@H](c3ccccc32)N1C | > 10000 nM | 611 nM | > 10000 nM |  |  |
| CC(=O)Oc1ccc2c(c1)[C@H]1c3cc(OC(C)=O)ccc3[C@H](C2)N(CC2CC2)[C@@H]1C | 2020 nM | 44 nM | 3300 nM |  |  |

| SMILES | IC50 [1] | IC50 (Mu-type opioid receptor [2]) | IC50 [3] | EC50 (Mu-type opioid receptor [4]) | NA [5] |
| --- | --- | --- | --- | --- | --- |
| CN1CC[C@]23CCCC[C@H]2[C@H]1Cc1ccc(O)cc13 [LEVORPHANOL] | 4 nM |  | 5.1 nM |  |  |
| Brc1ccc(CNc2ccc3c(c2)[C@H]2c4cc(NCc5ccc(Br)cc5)ccc4[C@H](C3)N3CCC[C@@H]23)cc1 | 7000 nM | 120 nM | 5300 nM |  |  |
| C=CCN1[C@H](C)[C@H]2c3ccccc3C[C@H]1c1ccccc12 | > 4000 nM | 2000 nM | > 9700 nM |  |  |
| CN1[C@@H]2Cc3ccccc3[C@@H](c3ccccc32)[C@@H]1CCCO | > 10000 nM | 1150 nM | > 10000 nM |  |  |
| CC(C)C[C@H]1[C@H]2c3ccccc3C[C@H](c3ccccc32)N1C | 2970 nM | 1010 nM | > 8700 nM |  |  |
| C[C@@H]1[C@H]2c3ccccc3C[C@@H](c3ccccc32)N1CC1CC1 | > 10000 nM | 1080 nM | > 10000 nM |  |  |
| COc1cc2c(cc1OC)[C@H]1c3cc(OC)c(OC)cc3[C@H](C2)N(CC2CC2)[C@@H]1C | > 10000 nM | > 10000 nM | > 10000 nM |  | inactive |
| c1ccc2c(c1)C[C@H]1c3ccccc3[C@H]2[C@@H]2CCCN12 | 6100 nM | 59 nM | > 7800 nM |  |  |
| COc1ccc2c(c1)[C@H]1c3cc(OC)ccc3[C@H](C2)N2CCC[C@@H]12 | > 10000 nM | 160 nM | 4040 nM |  |  |
| CC(C)[C@H]1[C@H]2c3ccccc3C[C@H](c3ccccc32)N1C | 3410 nM | 695 nM | > 10000 nM |  |  |
| c1ccc2c(c1)C[C@@H]1c3ccccc3[C@H]2[C@@H]2CCCCN12 | 7400 nM | 390 nM | > 10000 nM |  |  |
| C[C@@H]1[C@H]2c3cc(Nc4ccccc4)ccc3C[C@@H](c3ccc(Nc4ccccc4)cc32)N1C | 3600 nM | 56 nM | 530 nM |  |  |
| C[C@@H]1[C@H]2c3cc(O)ccc3C[C@@H](c3ccc(O)cc32)N1C | 961 nM | 16 nM | 1300 nM |  |  |
| COc1cc2c(cc1OC)[C@H]1c3cc(OC)c(OC)cc3[C@H](C2)N(C)[C@@H]1C | > 10000 nM | > 10000 nM | > 10000 nM |  | inactive |
| CC(=O)N1[C@H](C)[C@H]2c3ccccc3C[C@H]1c1ccccc12 | > 10000 nM | > 9500 nM | > 10000 nM |  |  |
| CC(=O)Oc1ccc2c(c1)[C@H]1c3cc(OC(C)=O)ccc3[C@H](C2)N(C)[C@@H]1C | > 9500 nM | 200 nM | > 4700 nM |  |  |
| Fc1ccc2c(c1)[C@H]1c3cc(F)ccc3[C@H](C2)N2CCC[C@@H]12 | > 6400 nM | 103 nM | > 10000 nM |  |  |
| C[C@@H]1[C@H]2c3cc(NCc4ccccc4)ccc3C[C@@H](c3ccc(NCc4ccccc4)cc32)N1CC1CC1 | 31 nM | 7 nM | 49 nM |  |  |
| C[C@@H]1[C@H]2c3cc(Nc4ccccc4)ccc3C[C@@H](c3ccc(Nc4ccccc4)cc32)N1CC1CC1 | 1200 nM | 82 nM | 890 nM |  |  |
